Data reported in ChEMBL document CHEMBL1649356, “Triterpenoids from Aglaia abbreviata and their cytotoxic activities” (J Nat Prod, 2010).

Legend:
Assay type in all cases: functional, cell-based
[1] = test system: SMMC-7721; test: Cytotoxicity against human SMMC7721 cells after 48 hrs by MTT assay; conditions: SMMC-7721, 48 h
How it was run: (§1)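 Cells grown in RPMI-1640 or DMEM with 10% FBS, 5% CO2, 37 °C. Adherent cells seeded and allowed 12 h to attach before compound addition; suspension cells seeded just before addition; initial density 1 × 10^5 cells/mL. Compound at 0.1, 1, 10, 100, 500 µM, triplicate, 48 h; doxorubicin positive control. Viability by MTT; IC50 by Reed and Muench method.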

[2] = test system: KB; test: Cytotoxicity against human KB cells after 48 hrs by MTT assay; how it was run: as §1
[3] = Cytotoxicity against human MCF7/ADR cells after 48 hrs by MTT assay; conditions: NCI/ADR-RES; how it was run: as §1
[4] = Cytotoxicity against human KB/VCR cells after 48 hrs by MTT assay; how it was run: as §1
[5] = test system: K562; test: Cytotoxicity against human K562 cells after 48 hrs by MTT assay; conditions: K562, 48 h; how it was run: as §1
[6] = test system: MCF7; test: Cytotoxicity against human MCF7 cells after 48 hrs by MTT assay; conditions: MCF7, 48 h; how it was run: as §1

Row | SMILES | IC50 [1] [nM] | IC50 [2] [nM] | IC50 [3] [nM] | IC50 [4] [nM] | IC50 [5] [nM] | IC50 [6] [nM]
1 | CC1(C)C(=O)CC[C@]2(C)[C@H]3CC[C@@H]4[C@@H]([C@]5(C)C=CC(=O)O5)CC[C@@]4(C)[C@]3(C)CC[C@@H]12 [AGLAIABBREVIATIN A] | > 10000 | > 10000 | > 10000 | > 10000 | > 10000 | > 10000
2 | CC(=O)O[C@@H]1CC[C@]2(C)[C@H]3CC[C@@H]4[C@@H]([C@]5(C)C=CC(=O)O5)CC[C@@]4(C)[C@]3(C)CC[C@H]2C1(C)C [AGLAIABBREVIATIN B] | > 10000 | > 10000 | > 10000 | > 10000 | > 10000 | > 10000
3 | CC(=O)[C@H]1CC[C@]2(C)[C@@H]1CC[C@@H]1[C@@]3(C)CC[C@@H](O)C(C)(C)[C@@H]3CC[C@]12C [AGLAIABBREVIATIN C] | > 10000 | > 10000 | > 10000 | 1100 | > 10000 | > 10000
4 | CC1(C)C=CC[C@@](C)([C@H]2CC[C@]3(C)[C@@H]2CC[C@@H]2[C@@]4(C)CCC(=O)C(C)(C)[C@@H]4CC[C@]23C)O1 [AGLAIABBREVIATIN D] | 2100 | 1200 | > 10000 | 960 | 1200 | > 10000
5 | C=C(C/C=C/C(C)(C)O)[C@H]1CC[C@]2(C)[C@@H]1CC[C@@H]1[C@@]3(C)CCC(=O)C(C)(C)[C@@H]3CC[C@]12C [AGLAIABBREVIATIN E] | 4200 | 2700 | > 10000 | 830 | 1800 | > 10000
6 | CC(=O)O[C@@H]1CC[C@]2(C)[C@H]3CC[C@@H]4[C@@H]([C@@](C)(O)CCCC(C)(C)OO)CC[C@@]4(C)[C@]3(C)CC[C@H]2C1(C)C [AGLAIABBREVIATIN F] | 1400 | 600 | 5500 | 310 | 460 | > 10000
7 | COc1cccc2c1C(=O)c1c(O)c3c(c(O)c1C2=O)C[C@@](O)(C(=O)CO)C[C@@H]3O[C@H]1C[C@H](N)[C@H](O)[C@H](C)O1 [DOXORUBICIN] | 370 | 12 | > 10000 | 450 | 170 | 540
